High-throughput results deposited in PubChem by several laboratories.
PAFAH1B2 inh – blocks human PAF acetylhydrolase 1b catalytic subunit 2; P68402; recombinant PAFAH1B2, FP-rhodamine activity probe, fluorescence polarization; inhibition, % at 3.39 µM; 340,000 tested, 1.2% active; AID 492953;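 active = inhibition above the mean of all tested compounds plus 3 SD, cut at about 24% in these data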;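 note: 0% = enzyme with DMSO and 100% = wells lacking PAFAH1B2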
PAFAH1B3 inh – PAFAH1B3 (human) inhibition | inhibition, % at 3.39 µM | recombinant PAFAH1B3, FP-rhodamine probe, fluorescence polarization | 340,000 tested, 0.28% active | Q15102;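 active = inhibition above the screen-wide average of all tested compounds plus 3 SD, cut at about 25% in these data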;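 note: 0% = enzyme with DMSO only and 100% = wells lacking PAFAH1B3 protein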
Target sequence (Q15102 whole entry, looked up): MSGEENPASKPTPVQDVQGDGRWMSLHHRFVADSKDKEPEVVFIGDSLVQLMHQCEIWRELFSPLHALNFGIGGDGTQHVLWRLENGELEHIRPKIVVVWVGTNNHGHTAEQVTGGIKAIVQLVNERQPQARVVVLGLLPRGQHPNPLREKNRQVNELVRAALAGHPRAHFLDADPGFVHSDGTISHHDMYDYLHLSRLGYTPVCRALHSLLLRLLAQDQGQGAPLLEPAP
TDP2 absorb – TDP2 (human) inhibition, absorbance primary screen; O95551; recombinant TDP2, T5PNP hydrolysis, p-nitrophenol absorbance 415 nm; inhibition, % at 12.8 µM; 370,000 tested, 0.34% active;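 active = inhibition above the mean of all tested compounds plus 3 SD, set per campaign, cut at about 25% in these data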;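 note: 0% = DMSO with enzyme and 100% = buffer with substrate but no TDP2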
Target sequence (O95551 whole entry, looked up): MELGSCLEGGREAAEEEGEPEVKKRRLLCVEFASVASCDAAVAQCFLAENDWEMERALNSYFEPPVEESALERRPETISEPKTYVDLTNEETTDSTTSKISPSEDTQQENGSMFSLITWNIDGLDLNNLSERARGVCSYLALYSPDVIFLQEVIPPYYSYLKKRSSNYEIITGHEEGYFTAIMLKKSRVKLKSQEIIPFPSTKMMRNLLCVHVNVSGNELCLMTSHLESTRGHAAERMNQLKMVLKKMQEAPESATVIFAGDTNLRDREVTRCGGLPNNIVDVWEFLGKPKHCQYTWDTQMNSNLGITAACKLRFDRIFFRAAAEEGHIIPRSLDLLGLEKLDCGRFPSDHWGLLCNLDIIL
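Material: recombinant human TDP2; quantity: TDP2 enzyme at 120 nM final; medium: Tris-HCl pH 7.5 with MgCl2; compound: single concentration, 12.8 µM nominal, with 1% DMSO; incubation: 2 h enzyme incubation at 37 °C; signal: epi absorbance; measure: percent inhibition; benchmarks: high control without enzyme, low control DMSO plus TDP2; repeats: singlicate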
PAFAH2 FP inh – inhibitors of human PAFAH2. 340,000 tested, 0.99% active. AID 492956. recombinant PAFAH2, FP-rhodamine activity probe, fluorescence polarization. inhibition, % at 3.39 µM;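 active = inhibition above the mean over all tested compounds plus 3 SD, cut at about 30% in these data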;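 note: inhibitors block probe labeling of enzyme so polarization drops; 0% = enzyme with DMSO and 100% = wells lacking PAFAH2 protein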
Apaf1 inhib – inhibitors of human Apaf-1 apoptosome | O14727 | reconstituted apoptosome caspase-3 activity, DEVD-Rh110 fluorescence | inhibition, % at 20 µM | 330,000 tested, 0.71% active | AID 489030; active = inhibition of at least 40% at 20 µM;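 note: plate controls were DMSO wells for no effect and DEVD-CHO caspase inhibitor wells for full effect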
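Material: reconstituted apoptosome with Apaf-1, cytochrome c, caspase-9, procaspase-3, dATP; medium: pH 7.5 Hepes buffer with CHAPS, BSA, DTT; also added: cytochrome c and DEVD-Rh110 substrate; timing: 30 min plus 50 min, RT; signal: Rh110 fluorescence intensity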
Numbers without * were called inactive; / = no result given. Only some compounds are listed: those with a hit (about 2.3% of all), similar ones and a draw of the others.

SMILES | PAFAH1B2 inh | PAFAH1B3 inh | TDP2 absorb | PAFAH2 FP inh | Apaf1 inhib
CCOC(=O)C1=C(Cc2ccc(F)cc2)C(=O)c2ccccc2C1=O | 4 | 6 | 31* | 8 | 27
COc1ccc(-n2c(COc3ccccc3)nnc2SCC(=O)Nc2ccc(OCc3ccccc3)cc2)cc1 | / | / | -9 | / | /
CN(C)S(=O)(=O)N(Cc1ccc(Br)cc1)c1ccccc1 | 6 | 4 | -7 | 0 | -2
Cc1c(NC(=O)COC(=O)C23CC4CC(CC(Br)(C4)C2)C3)c(=O)n(-c2ccccc2)n1C | 26* | 11 | -4 | 5 | 6
O=C(COC(=O)CSc1ccc([N+](=O)[O-])cc1)NCc1cccs1 | 9 | 3 | 0 | -5 | 6
CCN(CC)S(=O)(=O)c1ccc(C(=O)OCC(=O)NCc2ccco2)cc1 | -2 | 11 | -16 | -1 | -6
Cc1ccc(CSc2nc(N)cc(=O)[nH]2)cc1 | 25* | -8 | -7 | -10 | 9
CCOC(=O)[C@@]12CCCC3=C1N(CCC3)C(=O)[C@H]2CC(=O)NCc1cccs1 | / | / | 1 | / | /
Cc1[nH]c2ccccc2c1CC(=O)Nc1ccc(Nc2cccnc2)c(-c2ccc(Oc3ccccc3)cc2)c1 | / | / | -3 | / | /
O=C(O/N=C/c1ccc(Br)cc1)c1ccc(F)cc1 | 45* | 2 | 7 | 67* | -10
Cc1ccc(SCCC(=O)OCC(=O)Nc2ccc(C(N)=O)cc2)cc1 | 26* | 1 | 7 | 13 | -1
O=C(c1cccs1)[C@@H]1[C@@H]2C(=O)N(Cc3ccc4c(c3)OCO4)C(=O)[C@@H]2C2c3ccccc3C=CN21 (stereo partly drawn) | / | / | / | / | 82*
CN(Cc1ccccc1)C(=O)CN1CCN(S(=O)(=O)c2ccc(Cl)c(Cl)c2)CC1 | 30* | 6 | -6 | 0 | 13
O=C(Nc1nc(-c2ccc(Cl)cc2Cl)cs1)c1ccc(OCC2CCCO2)cc1 (stereo not drawn) | -7 | 2 | 4 | -7 | 10
COP(N)(=O)C(CC(C)C)NC(=O)OCc1ccccc1 (stereo not drawn) | / | / | 7 | / | /
O=C(CNS(=O)(=O)c1ccccc1)NCC(=O)OCc1ccc(Cl)cc1 | 27* | 0 | -2 | -2 | -12
Clc1ccc(OCc2nc(-c3ccncc3)no2)cc1 | 27* | 6 | 8 | 8 | -3
CC1CCC(NC(=O)c2cccc(S(=O)(=O)N3CCN(C)CC3)c2)CC1 (stereo not drawn) | 26* | 4 | 7 | 5 | 1
O=C(CSc1ccc(S(=O)(=O)N2CCCC2)cn1)Nc1ccc([N+](=O)[O-])cc1C(F)(F)F | 27* | -5 | 3 | -2 | /
Cc1ccc(S(=O)(=O)Oc2ccc(C3C4=C(CCCC4=O)N(CCC(=O)O)C4=C3C(=O)CCC4)cc2Cl)cc1 | 39* | 3 | 4 | 6 | 6
CCc1cc(=O)oc2c3c(cc(OCC(=O)NCc4ccncc4)c12)OC(C)(C)CC3 | 8 | 7 | -2 | 55* | -8
COC(CNC(=O)[C@H](Cc1c[nH]c2ccccc12)NC1(C(=O)NC2CCCCC2)CCCCC1)OC | / | / | -5 | / | /
Cc1ccn2c(CNCCCn3cccn3)c(C(=O)N3CCCCCC3)nc2c1 | 2 | 3 | -1 | -8 | 1
CCN1C(=O)N(C)C2(c3ccccc3)N(C)C(=O)N(C)C12c1ccccc1 (stereo not drawn) | 38* | 2 | 6 | 5 | 15
O=C(N/N=C/c1c[nH]c2ccccc12)c1ccc(O)c(O)c1 | 25* | 15 | -19 | 14 | 9
SMILES | PAFAH1B2 inh | PAFAH1B3 inh | TDP2 absorb | PAFAH2 FP inh | Apaf1 inhib
CCCCCCN(C(=O)CCCCCN1C(=O)NC(c2ccc(-c3ccccc3)cc2)C(C(=O)OCc2ccccc2)=C1C)C(C(=O)NCCCC)c1cccc(C(=O)OC)c1 (stereo not drawn) | / | / | -10 | / | 79*
CCOC(=O)C1=C(C(=O)OCC)C2N(Cc3ccc(C#N)cc3)c3ccccc3[C@@]23C[C@@H](C(=O)OC)N(S(=O)(=O)c2c(C)noc2C)C3=N1 (stereo partly drawn) | / | / | 0 | / | /
O=C(NCCC1=CCCCC1)C1CCCN(S(=O)(=O)c2ccccc2)C1 (stereo not drawn) | 27* | 4 | 3 | 4 | -11
COc1cc2[nH]c3c(Cl)ncnc3c2cc1OC | -1 | 6 | 2 | 5 | 9
COCC(=O)N1CCC(C(=O)NC2CCCc3ccccc32)CC1 (stereo not drawn) | / | / | -3 | / | /
COc1cccc(CO[C@H]2C=C[C@@H](c3ccccc3)O[C@@H]2CO)c1 | / | / | 4 | / | /
O=C(O)c1ccc(-c2ccc(/C=c3/sc4nc5ccccc5n4c3=O)o2)cc1Cl | 15 | 26* | 17 | 23 | 17
O=C(NCCc1ccccc1)OCc1cn(Cc2ccccc2C(F)(F)F)nn1 | / | / | -3 | / | /
O=c1c2cc(NC(=S)NC3CCCCC3)ccc2nc2n1CCCCC2 | 28* | 2 | -14 | 6 | 13
CC(C)C[C@@H]1NC(=O)[C@H]2C[C@@]3(C)c4ccccc4N[C@H]3N2C1=O | / | / | 1 | / | /
N#Cc1c2c(c(-n3cnc4ccccc43)n3c1nc1ccccc13)CCC2 | 2 | 8 | 10 | -5 | 45*
Cc1ccc(SCc2cc(=O)c3c(=O)n(-c4ccccc4)[nH]c3[nH]2)cc1 | 25* | 14 | -8 | 25 | 27
CC(C)[C@H](NC(=O)c1ccc(Cl)c(Cl)c1)C(=O)N1CCC[C@H]1C(=O)NCCc1ccccc1Cl | / | / | -1 | / | /
CC(C)[C@H](CO)Nc1nc(Nc2ccc(Cl)c(C(=O)O)c2)c2ncn(C(C)C)c2n1 | 8 | 7 | -11 | -7 | 44*
O=C1C(Cl)=C(N2CCN(c3ccccc3[N+](=O)[O-])CC2)C(=O)c2ccccc21 | 28* | 49* | 62* | 40* | /
C[C@H](CO)N1C[C@H](C)[C@@H](CN(C)C(=O)Nc2ccc(C(F)(F)F)cc2)Oc2c(NC(=O)Nc3ccc4c(c3)OCO4)cccc2C1=O | 61* | 13 | 5 | -17 | 13
CCCCN1C(=N)N([C@@H](CCC)CN2CCC[C@H]2CN2C(N)=NC[C@H]2CC(C)C)C[C@H]1Cc1ccccc1 | -4 | -2 | 1 | 5 | 17
Cc1ccc(C)n1-c1sc2c(c1C(=O)O)CCCC2 | 2 | -2 | 16 | 16 | 13
COc1ccc(CCNC(=O)COC(=O)c2ccc(N3CCCC3=O)cc2)cc1OC | 2 | 2 | -5 | 7 | -2
O=C(OCC(=O)N1CCC(c2ccccc2)=N1)c1ccc([N+](=O)[O-])s1 | 15 | 16 | 11 | 21 | 52*
Cc1noc(C)c1-c1nc(CS(=O)(=O)c2ccc(Cl)cc2)no1 | 30* | 5 | 2 | 9 | -14
CCc1c(C(=O)O)[nH]c2ccc(Br)cc12 | 8 | 7 | -3 | 1 | -16
O=C(CCl)N1CCN2C(=O)c3ccccc3C12c1ccc(Cl)cc1 (stereo not drawn) | 4 | 10 | 10 | 2 | 12
CN(C)c1ccc(N=Cc2cccn2C)cc1 | 6 | 17 | 25* | 9 | 39
CN(CCc1ccccn1)C(=S)NC(=O)c1ccco1 | 53* | 5 | -7 | 1 | -3
COC(=O)[C@]1(CNC(=O)c2cc(F)ccc2F)CC(=O)N(C)[C@@H]1c1ccccc1 | / | / | 2 | / | /
O=C(O)/C=C/c1ccc([N+](=O)[O-])o1 | 0 | -2 | 6 | 7 | -5
CC(NC(=O)COC(=O)c1ccc(N(C)C)cc1)c1ccccc1 (stereo not drawn) | 7 | 3 | -6 | 79* | -2
